Experimental data published in ChEMBL document CHEMBL3585241, “Synthesis and biological evaluation of thiabendazole derivatives as anti-angiogenesis and vascular disrupting agents” (Bioorg Med Chem, 2015).
Calls of active or inactive are those of the source. No cut-off for these calls is given here.

How the values were obtained:
HUVEC [1] = experiment: Cytotoxicity against HUVEC assessed as inhibition of cell proliferation rate at 100 uM after 72 hrs by MTT assay relative to control; type: functional; details: Homo sapiens
HUVEC [2] = experiment: Cytotoxicity against HUVEC assessed as inhibition of cell proliferation rate at 10 uM after 72 hrs by MTT assay relative to control; type: functional; details: Homo sapiens
Tubulin (Bos taurus) [3] = target: T1, Tubulin (Bos taurus) (UniProt Q6B856+Q862F3); experiment: Inhibition of bovine brain tubulin polymerization at 3 uM measured every 5 secs for 0 to 3 mins , 10 secs for 3 to 5 mins, 30 secs for 5 to 10 mins, 60 secs for 10 to 17 mins by spectrophotometric analysis
Tubulin (Bos taurus) [4] = target: T1, Tubulin (Bos taurus); experiment: Inhibition of bovine brain tubulin polymerization at 5 uM by spectrophotometric analysis; details: TDE = time-dependent effect
Summary of the method: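 MAP-rich bovine brain tubulin (2 mg/mL) in 80 mM PIPES pH 6.9, 2 mM MgCl2, 0.5 mM EGTA, 5% glycerol, with DMSO or compound at 5 µM. Polymerization started with 1 mM GTP at 37 °C. Absorbance at 340 nm followed over 17 min (5 s intervals to 3 min, 10 s to 5 min, 30 s to 10 min, 60 s to 17 min).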

A549 [5] = experiment: Inhibition of alpha-tubulin formation in human A549 cells at 50 nM after 24 hrs by TRITC/Hoechst 33258 staining-based immunofluorescence microscopic analysis; type: cell-based
Tubulin (Bos taurus) [6] = target: T1, Tubulin (Bos taurus); experiment: Inhibition of bovine brain tubulin polymerization at 10 uM measured every 5 secs for 0 to 3 mins , 10 secs for 3 to 5 mins, 30 secs for 5 to 10 mins, 60 secs for 10 to 17 mins by spectrophotometric analysis
Thoracic aorta = experiment: Antiangiogenic activity in Sprague-Dawley rat thoracic aorta ring assessed as inhibition of microvessel outgrowth at 0.33 uM measured on day 6 by inverse microscopic analysis; type: functional, tissue-based
Summary of the method: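 Aortas from 6-week Sprague Dawley rats taken under ether anesthesia, rinsed in serum-free M199 and cut into 1-mm rings. Rings embedded in Matrigel and held 1 h at 37 °C. Serum-free M199, with or without 20% FBS, then added with test agents at various concentrations. Sprouting imaged by inverted microscope on day 6.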

HUVEC [7] = experiment: Antiangiogenic activity in HUVEC assessed as inhibition of tubular structure formation at 0.033 to 0.33 uM after 8 hrs by microscopic analysis; type: functional, cell-based; details: Homo sapiens
HUVEC [8] = experiment: Induction of vascular disruption in HUVEC after 16 hrs by inverted microscopic analysis; type: functional, cell-based; details: Homo sapiens
HUVEC [9] = experiment: Cytotoxicity against HUVEC assessed as inhibition of cell proliferation rate after 72 hrs by MTT assay; type: functional, cell-based; details: Homo sapiens
Summary of the method: (§1)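 Cells seeded at 3.5 × 10^4 cells/mL and cultured 24 h (37 °C, 5% CO2), then exposed to compounds for 72 h. DMSO at 0.5% final served as the vehicle control. IC50 taken from triplicate experiments, reported as mean.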

A549 [10] = experiment: Inhibition of alpha-tubulin formation in human A549 cells at 250 uM after 24 hrs by TRITC/Hoechst 33258 staining-based immunofluorescence microscopic analysis; type: cell-based
HCT-116 = experiment: Cytotoxicity against human HCT116 cells assessed as inhibition of cell proliferation rate after 72 hrs by MTT assay; type: functional, cell-based; details: HCT-116, 72 h; summary of the method: as §1
HepG2 = experiment: Cytotoxicity against human HepG2 cells assessed as inhibition of cell proliferation rate after 72 hrs by MTT assay; type: functional, cell-based; details: HepG2, 72 h; summary of the method: as §1
A549 [11] = experiment: Cytotoxicity against human A549 cells assessed as inhibition of cell proliferation rate after 72 hrs by MTT assay; type: functional, cell-based; details: A549, 72 h; summary of the method: as §1

c1ccc2cc3[nH]c(-c4cscn4)nc3cc2c1 showed an inhibition at 100 µM (HUVEC [1]) of 59% and an inhibition at 10 µM (HUVEC [2]) of 2%.

In the case of COC(=O)Nc1nc2cc(C(=O)c3cccs3)ccc2[nH]1, the inhibition (Tubulin (Bos taurus) [3]) is reported as “Active”.

With O=C(Nc1scnc1-c1nc2ccccc2[nH]1)NC1CC1 the inhibition (Tubulin (Bos taurus) [4]) was “tde”.

In the case of CC[C@]1(O)C[C@@H]2CN(CCc3c([nH]c4ccccc34)[C@@](C(=O)OC)(c3cc4c(cc3OC)N(C)[C@H]3[C@@](O)(C(=O)OC)[C@H](OC(C)=O)[C@]5(CC)C=CCN6CC[C@]43[C@@H]65)C2)C1, the inhibition (A549 [5]) is reported as “Active”.

In the case of CC(=O)O[C@H]1C(=O)[C@@]2(C)[C@H]([C@H](OC(=O)c3ccccc3)[C@]3(O)C[C@H](OC(=O)[C@H](O)[C@@H](NC(=O)c4ccccc4)c4ccccc4)C(C)=C1C3(C)C)[C@]1(OC(C)=O)CO[C@@H]1C[C@@H]2O, the inhibition (Tubulin (Bos taurus) [6]) is reported as “inactive”.

With Cc1cc2nc(-c3cscn3)[nH]c2cc1C the inhibition at 100 µM (HUVEC [1]) was 0% and the inhibition at 10 µM (HUVEC [2]) was 0%.

CCN(CC)CCNC(=O)c1c(C)[nH]c(/C=C2\C(=O)Nc3ccc(F)cc32)c1C was tested, and the inhibition (Thoracic aorta) was “Active” and the inhibition (HUVEC [7]) was “Active”.

For c1cc2[nH]c(-c3cscn3)nc2cn1, the inhibition at 100 µM (HUVEC [1]) was 0% and the inhibition at 10 µM (HUVEC [2]) was 8%.

In the case of c1ccc2[nH]cnc2c1 [BENZIMIDAZOLE], the IC50 (HUVEC [8]) is reported as > 250 µM, the inhibition at 100 µM (HUVEC [1]) is reported as 11% and the IC50 (HUVEC [9]) is reported as > 100 µM. The inhibition at 10 µM (HUVEC [2]) was 0%, the inhibition (A549 [10]) was “Active” and the IC50 (HCT-116) was > 100 µM. The IC50 (HepG2) was > 100 µM and the IC50 (A549 [11]) was > 100 µM.

Clc1ccc2[nH]c(-c3cscn3)nc2c1 gave an inhibition at 100 µM (HUVEC [1]) of 53% and an inhibition at 10 µM (HUVEC [2]) of 7%.

For c1ccc(Cn2c(-c3ccccc3)nc3ccccc32)cc1, the inhibition at 100 µM (HUVEC [1]) was 38% and the inhibition at 10 µM (HUVEC [2]) was 7%.

Cc1ccc2nc(-c3ccccn3)[nH]c2c1 gave an inhibition at 100 µM (HUVEC [1]) of 10% and an inhibition at 10 µM (HUVEC [2]) of 7%.

For O=C(c1ccccc1)c1ccc2[nH]c(-c3cscn3)nc2c1, the inhibition (Tubulin (Bos taurus) [4]) was “tde”.
